Source: ChEMBL document CHEMBL3351600, “Sulfur, selenium and tellurium pseudopeptides: synthesis and biological evaluation” (Bioorg Med Chem, 2014)

Experiments:
[1] = Growth inhibition of human PC3 cells after 48 hrs; type: functional; conditions: PC-3, 48 h
How it was run: (§1)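 NCI-60 human tumour cell line panel screen run at the US National Cancer Institute under its standard cytotoxicity protocol. It covers leukaemia, NSCLC, colon, CNS, melanoma, ovarian, renal, prostate and breast lines. An initial single-dose test was followed by five-dose testing with 48 h compound exposure.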

[2] = tested on: KM12; experiment: Growth inhibition of human KM12 cells after 48 hrs; type: functional; conditions: KM12, 48 h; how it was run: as §1
[3] = tested on: MDA-MB-468; experiment: Growth inhibition of human MDA-MB-468 cells after 48 hrs; type: functional; conditions: MDA-MB-468, 48 h; how it was run: as §1
[4] = tested on: DU-145; experiment: Growth inhibition of human DU145 cells after 48 hrs; type: functional; conditions: DU-145, 48 h; how it was run: as §1
[5] = tested on: Candida albicans; experiment: Antimicrobial activity against Candida albicans assessed as inhibition at 20 ug/6 mm disk after 1 to 2 days by agar diffusion assay; type: functional
How it was run: (§2)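 Standard agar diffusion: 6-mm paper disks loaded with 20 µg of compound were placed on inoculated plates. Inhibition-zone diameter (mm) was read after 1 and 2 days of growth.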

[6] = tested on: NCI-H226; experiment: Growth inhibition of human NCI-H226 cells after 48 hrs; type: functional; conditions: NCI-H226, 48 h; how it was run: as §1
[7] = tested on: Mycolicibacterium phlei; experiment: Antimicrobial activity against Mycobacterium phlei assessed as inhibition at 20 ug/6 mm disk after 1 to 2 days by agar diffusion assay; type: functional; how it was run: as §2
[8] = tested on: IGROV-1; experiment: Growth inhibition of human IGROV1 cells after 48 hrs; type: functional; conditions: IGROV-1, 48 h; how it was run: as §1
[9] = tested on: M14; experiment: Growth inhibition of human M14 cells after 48 hrs; type: functional; conditions: M14, 48 h; how it was run: as §1
[10] = Growth inhibition of human HCT15 cells after 48 hrs; type: functional; conditions: HCT-15, 48 h; how it was run: as §1
[11] = tested on: NCI-H460; experiment: Growth inhibition of human NCI-H460 cells after 48 hrs; type: functional; conditions: NCI-H460, 48 h; how it was run: as §1
[12] = Growth inhibition of human EKVX cells after 48 hrs; type: functional; how it was run: as §1
[13] = tested on: MCF7; experiment: Cytotoxicity against human MCF7 cells assessed as cell viability after 24 hrs incubation by MTT assay; type: functional, cell-based; conditions: MCF7, 24 h
How it was run: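 Cell lines came from DSMZ; primary human fibroblasts served as non-cancer controls. Cells were grown in medium with 10% FCS, seeded at 50,000 cells/ml, and grown 2 days at 37 °C, 10% CO2. Serial dilutions were then added for 24 h. MTT (final 0.5 mg/ml) was added for 2 h. Formazan was pelleted, PBS-washed, dissolved in isopropanol/0.4% HCl and read at 590 nm. Two parallel experiments were run. IC50 was taken as the concentration giving 50% of untreated-control absorbance.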

[14] = Growth inhibition of human Hs 578T cells after 48 hrs; type: functional; how it was run: as §1
[15] = tested on: NCI-H322M; experiment: Growth inhibition of human NCI-H322M cells after 48 hrs; type: functional; how it was run: as §1
[16] = Growth inhibition of human SF539 cells after 48 hrs; type: functional; conditions: SF-539, 48 h; how it was run: as §1
[17] = tested on: SN12C; experiment: Growth inhibition of human SN12C cells after 48 hrs; type: functional
How it was run: (§3)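 Run by the NCI 58-cell-line screen under its standard cytotoxicity protocol. Compounds were first tested at a single dose, then at five doses. Cells were exposed to compound for 48 h.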

[18] = tested on: TK-10; experiment: Growth inhibition of human TK10 cells after 48 hrs; type: functional; conditions: TK-10, 48 h; how it was run: as §3
[19] = tested on: Pseudomonas aeruginosa; experiment: Antimicrobial activity against Pseudomonas aeruginosa assessed as inhibition at 20 ug/6 mm disk after 1 to 2 days by agar diffusion assay; type: functional; how it was run: as §2
[20] = Growth inhibition of human COLO205 cells after 48 hrs; type: functional; conditions: COLO 205, 48 h; how it was run: as §1
[21] = tested on: ACHN; experiment: Growth inhibition of human ACHN cells after 48 hrs; type: functional; how it was run: as §1
[22] = tested on: U-251; experiment: Growth inhibition of human U251 cells after 48 hrs; type: functional; conditions: U-251, 48 h; how it was run: as §3
[23] = tested on: Klebsiella pneumoniae; experiment: Antimicrobial activity against Klebsiella pneumoniae assessed as inhibition at 20 ug/6 mm disk after 1 to 2 days by agar diffusion assay; type: functional; how it was run: as §2
[24] = Growth inhibition of human OVCAR3 cells after 48 hrs; type: functional; conditions: OVCAR-3, 48 h; how it was run: as §1
[25] = Growth inhibition of human HCC2998 cells after 48 hrs; type: functional; conditions: HCC 2998, 48 h; how it was run: as §1
[26] = tested on: SK-MEL-28; experiment: Growth inhibition of human SK-MEL-28 cells after 48 hrs; type: functional; conditions: SK-MEL-28, 48 h; how it was run: as §1
[27] = Growth inhibition of human OVCAR5 cells after 48 hrs; type: functional; conditions: OVCAR-5, 48 h; how it was run: as §1
[28] = tested on: 786-0; experiment: Growth inhibition of human 786-0 cells after 48 hrs; type: functional; conditions: 786-0, 48 h; how it was run: as §1
[29] = tested on: CAKI-1; experiment: Growth inhibition of human CAKI-1 cells after 48 hrs; type: functional; conditions: CAKI-1, 48 h; how it was run: as §1
[30] = tested on: MDA-MB-231; experiment: Growth inhibition of human MDA-MB-231 cells after 48 hrs; type: functional; conditions: MDA-MB-231, 48 h; how it was run: as §1
[31] = tested on: Malme-3M; experiment: Growth inhibition of human MALME-3M cells after 48 hrs; type: functional; how it was run: as §1
[32] = tested on: SW-620; experiment: Growth inhibition of human SW620 cells after 48 hrs; type: functional; conditions: SW-620, 48 h; how it was run: as §3
[33] = read-out: pLC50 (the source's name) (converted)

Compound: COc1ccc(N(CC(=O)NCCC[Te]c2ccccc2)C(=O)CNC(=O)OC(C)(C)C)cc1
- GI50 [1]: 1.7 µM
- LC50 [1]: > 100 µM
- TGI ([1]; read-out: pTGI (converted)): 10 µM
- GI50 [2]: 3.31 µM
- CC50 [2, 33]: 43.7 µM
- TGI ([2]; read-out: pTGI (converted)): 11.5 µM
- GI50 [3]: 3.16 µM
- LC50 [3]: 60.3 µM
- TGI ([3]; read-out: pTGI (converted)): 11 µM
- GI50 [4]: 2.88 µM
- LC50 [4]: 30.9 µM
- TGI ([4]; read-out: pTGI (converted)): 7.59 µM
- diameter of the inhibition zone (DIZ) [5]: 0 mm
- GI50 [6]: 2.29 µM
- CC50 [6, 33]: 79.4 µM
- TGI ([6]; read-out: pTGI (converted)): 5.37 µM
- diameter of the inhibition zone (DIZ) [7]: 12 mm
- GI50 [8]: 2.24 µM
- CC50 [8, 33]: 25.7 µM
- TGI ([8]; read-out: pTGI (converted)): 5.37 µM
- GI50 [9]: 3.55 µM
- CC50 [9, 33]: 45.7 µM
- TGI ([9]; read-out: pTGI (converted)): 10.7 µM
- GI50 [10]: 3.16 µM
- CC50 [10, 33]: 93.3 µM
- TGI ([10]; read-out: pTGI (converted)): 10.5 µM
- GI50 [11]: 0.447 µM
- CC50 [11, 33]: 7.59 µM
- TGI ([11]; read-out: pTGI (converted)): 1.86 µM
- GI50 [12]: 0.324 µM
- CC50 [12, 33]: > 100 µM
- TGI ([12]; read-out: pTGI (converted)): 2.34 µM
- IC50 [13]: 5 µM
- GI50 [14]: 2.75 µM
- LC50 [14]: > 100 µM
- TGI ([14]; read-out: pTGI (converted)): 7.24 µM
- GI50 [15]: 2.29 µM
- CC50 [15, 33]: > 100 µM
- TGI ([15]; read-out: pTGI (converted)): 6.61 µM
- GI50 [16]: 2.14 µM
- CC50 [16, 33]: 15.8 µM
- TGI ([16]; read-out: pTGI (converted)): 4.79 µM
- GI50 [17]: 2.04 µM
- LC50 [17]: > 100 µM
- TGI ([17]; read-out: pTGI (converted)): 5.01 µM
- GI50 [18]: 3.89 µM
- LC50 [18]: 100 µM
- TGI ([18]; read-out: pTGI (converted)): 10.7 µM
- diameter of the inhibition zone (DIZ) [19]: 10 mm
- GI50 [20]: 2 µM
- CC50 [20, 33]: 7.24 µM
- TGI ([20]; read-out: pTGI (converted)): 3.8 µM
- GI50 [21]: 1.55 µM
- LC50 [21]: > 100 µM
- TGI ([21]; read-out: pTGI (converted)): 8.71 µM
- GI50 [22]: 2.4 µM
- CC50 [22, 33]: 49 µM
- TGI ([22]; read-out: pTGI (converted)): 6.46 µM
- diameter of the inhibition zone (DIZ) [23]: 12 mm
- GI50 [24]: 3.02 µM
- CC50 [24, 33]: 100 µM
- TGI ([24]; read-out: pTGI (converted)): 7.94 µM
- GI50 [25]: 2.57 µM
- CC50 [25, 33]: 27.5 µM
- TGI ([25]; read-out: pTGI (converted)): 6.61 µM
- GI50 [26]: 3.09 µM
- CC50 [26, 33]: 36.3 µM
- TGI ([26]; read-out: pTGI (converted)): 10 µM
- GI50 [27]: 3.02 µM
- LC50 [27]: 38.9 µM
- TGI ([27]; read-out: pTGI (converted)): 7.41 µM
- GI50 [28]: 3.72 µM
- LC50 [28]: 56.2 µM
- TGI ([28]; read-out: pTGI (converted)): 12.9 µM
- GI50 [29]: 2.09 µM
- LC50 [29]: > 100 µM
- TGI ([29]; read-out: pTGI (converted)): 5.62 µM
- GI50 [30]: 1.91 µM
- TGI ([30]; read-out: pTGI (converted)): 3.89 µM
- GI50 [31]: 15.8 µM
- CC50 [31, 33]: 69.2 µM
- TGI ([31]; read-out: pTGI (converted)): 33.1 µM
- GI50 [32]: 3.47 µM
- CC50 [32, 33]: > 100 µM
- TGI ([32]; read-out: pTGI (converted)): 14.5 µM
